Experiments:
[1] = test system: HEK293; assay: Cytotoxicity against HEK293 cells assessed as reduction in cell viability after 24 hrs by resazurin dye based assay; conditions: Homo sapiens, HEK293, 24 h
Procedure, shortened: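 10,000 HEK293 cells per well allowed to adhere, then medium replaced with medium containing varying compound amounts for 24 h. Resazurin sodium salt (0.125 mg/mL, 10 μL per well) added for 2 h. Viability from fluorescence at 585 nm, excitation 540 nm.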

[2] = test system: Plasmodium falciparum; assay: Antiplasmodial activity against Plasmodium falciparum Dd2 after 72 hrs by SYBR Green I dye-based assay; type: functional, organism-based; conditions: Dd2, 72 h
Procedure, shortened: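 Ring-stage Dd2 cultures at 1% hematocrit and 1% parasitemia grown 72 h at 37 °C under 5.05% CO₂/4.93% O₂/90.2% N₂ with increasing drug concentrations. Viability read by SYBR Green I DNA quantitation in lysis buffer (0.4 μL dye/mL). IC₅₀ by nonlinear regression. Mean of three independent determinations, each in duplicate, ±SEM.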

[3] = test system: A2780; assay: Antiproliferative activity against human A2780 cells after 2 days by alamar blue assay; type: functional, cell-based; conditions: A2780, 48 h

| SMILES | IC50 [1] [µM] | IC50 [2] [µM] | IC50 [3] [µM] |
| --- | --- | --- | --- |
| C=C(C)C(=O)O[C@@H]1C/C(C)=C\[C@@]2(O)C=C(C)[C@H](O2)[C@H]2OC(=O)C(COC(C)=O)=C12 | 58.8 | 44.3 | – |
| C=C(C)C(=O)O[C@H]1C/C(C)=C\C(=O)/C=C(C)/C=C2/OC(=O)C(COC(C)=O)=C21 | 3.5 | 1.49 | 0.21 |
| C=C(C)C(=O)O[C@H]1C/C(C)=C\C(=O)C[C@@]2(C)O[C@H]2[C@H]2OC(=O)C(COC(C)=O)=C12 | 23.8 | 12.1 | – |
| C=C(C)C(=O)O[C@H]1C/C(C)=C\C(=O)/C=C(\C)[C@@H](O)[C@@H]2OC(=O)C(COC(C)=O)=C12 | 56 | 37.1 | – |
| C[C@@H]1CC[C@H]2[C@@H](C)C(=O)O[C@@H]3O[C@@]4(C)CC[C@@H]1[C@]32OO4 [ARTEMISININ] | – | 0.007 | – |
